Results from publication PMC3479646 (ChemMedChem, 2011).
Marks after values point to notes of the source that are not given here.

Experiments:
[1] = test system: Swiss albino mice; test: Antagonism of pentobarbital-induced sleeping time; format: in vivo; conditions: 10 μmol kg^−1 i.v.; for Sleep Time: pentobarbital 50 mg kg^−1 i.p. 10 min later, mean ± SEM; for Decrease in Sleep Time: (1−S/C)×100 relative to control, negative = increase; for effect on pentobarbital-induced sleeping time (in words): compared with control group
[2] = biological target: T1, TRH-R1 (Mus musculus, UniProt P21761); test: Receptor binding assay, competition with [3H][Nτ
T1 sequence (P21761 1-393): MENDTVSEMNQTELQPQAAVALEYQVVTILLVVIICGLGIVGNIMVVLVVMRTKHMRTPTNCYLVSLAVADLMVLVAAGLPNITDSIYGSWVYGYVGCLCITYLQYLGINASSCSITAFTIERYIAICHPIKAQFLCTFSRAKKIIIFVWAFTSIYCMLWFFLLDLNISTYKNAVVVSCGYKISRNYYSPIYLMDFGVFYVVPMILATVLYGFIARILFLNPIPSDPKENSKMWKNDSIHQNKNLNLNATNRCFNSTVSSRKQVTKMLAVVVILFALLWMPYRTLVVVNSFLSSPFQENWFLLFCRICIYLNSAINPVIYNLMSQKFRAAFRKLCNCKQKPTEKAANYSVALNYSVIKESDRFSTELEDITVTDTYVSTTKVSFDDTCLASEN

[3] = biological target: T1, TRH-R1; test: Signaling; format: cell-based
Method in brief: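 HEK 293EM cells stably expressing TRH-R1, grown in DMEM with 10 % FBS and hygromycin, were seeded at 1.5 × 10^5 cells/well. After 16 h they were calcium-phosphate co-transfected with CREB and a CREB-driven luciferase reporter. Various concentrations of test compound were added in 1 % FBS medium for 6 h at 37 °C. Lysate luminescence was then read for 10 s, with 0.4 mM luciferin and 2 mM ATP. Data are from duplicates in three experiments.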

[4] = test system: TRH-R2; test: Receptor binding assay, competition with [3H][Nτ; conditions: ratio of Ki at TRH-R1 and TRH-R2; direction differs between compounds
[5] = test system: TRH-R2; test: Signaling; format: cell-based; conditions: ratio of EC50 at TRH-R1 and TRH-R2
Method in brief: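 HEK 293EM cells stably expressing TRH-R1 or TRH-R2 were co-transfected with CREB and a CREB-luciferase reporter by calcium phosphate. […] Lysates were read by luminescence (0.4 mM luciferin, 2 mM ATP, 10 s). EC50 (μM) was found at each subtype, mean ±SD, duplicates, three experiments.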

[6] = test system: mice; test: Pentylenetetrazole; format: in vivo; conditions: 10 μmol kg^−1 i.v. 10 min prior to PTZ 65 mg kg^−1 i.p.; mean ± SEM
[7] = test system: mice; test: Maximal electric shock; format: in vivo; conditions: 10 μmol kg^−1 i.v. 10 min prior to MES 45 mA for 0.2 s; mean ± SEM
Method in brief: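 Male Swiss albino mice (20–30 g, n = 6–8/group) received saline vehicle or test compound at 10 μmol kg−1 i.v. via the tail vein. MES (45 mA, corneal electrode, 0.2 s) was applied 10 min later, and the duration of tonic hind limb extension was recorded. Data were analysed by one-way ANOVA with Tukey test versus saline.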

Ki [2] [µM]	EC50 [3] [µM]	Compound	Sleep Time [1]	Decrease in Sleep Time [1] [%]	further results
		CCCc1nc(C[C@H](NC(=O)[C@@H]2CCCC(=O)N2)C(=O)N2CCC[C@H]2C(N)=O)cn1C [Compd 16 h, L-pAad-L-His(1-methyl-2-propyl)-L-ProNH2]	98.1 ± 9.4 min	−9.1	
		CC(C)c1nc(C[C@H](NC(=O)[C@@H]2CCCC(=O)N2)C(=O)N2CCC[C@H]2C(N)=O)cn1C [Compd 16 i, L-pAad-L-His(1-methyl-2-isopropyl)-L-ProNH2]	124.3 ± 5.8 min	−38.2	
		NC(=O)[C@@H]1CCCN1C(=O)[C@H](CC1=CN2CC1=CC=CC=CC1CCN=C12)NC(=O)[C@@H]1CCC(=O)C1 (stereo partly drawn) [Compd 22 d, (1R)-3-Ocp-L-His(1-benzyl-2-cyclopropyl)-L-ProNH2]	104.9 ± 5.5 min	−16.7	
> 50	> 50	CC(C)n1cnc(C[C@H](NC(=O)[C@@H]2CCC(=O)C2)C(=O)N2CCC[C@H]2C(N)=O)c1 [Compd 21 d, (1R)-3-Ocp-L-His(1-isopropyl)-L-ProNH2]	123.2 ± 5.9 min	−36.8	
> 50	> 50	CC(C)c1nc(C[C@H](NC(=O)[C@@H]2CCC(=O)N2)C(=O)N2CCC[C@H]2C(N)=O)cn1C [Compd 10 b, L-pGlu-L-His(1-methyl-2-isopropyl)-L-ProNH2]	66.2 ± 9.8 min	25.1	effect on pentobarbital-induced sleeping time (in words) [1]: significant decrease in sleeping time
		CN1C=C(C[C@H](NC(=O)[C@@H]2CCCC(=O)N2)C(=O)N2CCC[C@H]2C(N)=O)C23CC4CC(CN=C12)CC(C4)C3 [Compd 16 m, L-pAad-L-His[1-methyl-2-(adamantan-1-yl)]-L-ProNH2]	76.0 ± 10.9 min	15.4	
		CN1C=C(C[C@H](NC(=O)[C@@H]2CCCC(=O)N2)C(=O)N2CCC[C@H]2C(N)=O)C2CCCCN=C21 (stereo partly drawn) [Compd 16 k]	108.1 ± 14.4 min	−20.2	
		Cn1cc(C[C@H](NC(=O)[C@@H]2CCC(=O)C2)C(=O)N2CCC[C@H]2C(N)=O)nc1C(C)(C)C [Compd 22 j, (1R)-3-Ocp-L-His(1-methyl-2-tert-butyl)-L-ProNH2]	89.8 ± 3.0 min	−0.01	
> 50		CC(C)c1nc(C[C@H](NC(=O)[C@@H]2CCC(=O)C2)C(=O)N2CCC[C@H]2C(N)=O)cn1C [Compd 22 i, (1R)-3-Ocp-L-His(1-methyl-2-isopropyl)-L-ProNH2]	39.8 ± 5.5 ^[b, ^c] min	55.6	
> 50	> 50	CCCc1nc(C[C@H](NC(=O)[C@@H]2CCC(=O)C2)C(=O)N2CCC[C@H]2C(N)=O)cn1C [Compd 22 h, (1R)-3-Ocp-L-His(1-methyl-2-propyl)-L-ProNH2]	80.2 ± 2.4 min	10.7	
> 50	> 50	Cn1cc(C[C@H](NC(=O)[C@@H]2CCC(=O)N2)C(=O)N2CCC[C@H]2C(N)=O)nc1C(C)(C)C [Compd 10 c, L-pGlu-L-His(1-methyl-2-tert-butyl)-L-ProNH2]	59.6 ± 5.5 min	32.5	
		CCCC1=NC=CC=CC=C2CN1C=C2C[C@H](NC(=O)[C@@H]1CCC(=O)N1)C(=O)N1CCC[C@H]1C(N)=O [Compd 10 h, L-pGlu-L-His(1-benzyl-2-propyl)-L-ProNH2]	105.1 ± 5.76 min	−18.8	effect on pentobarbital-induced sleeping time (in words) [1]: increased the sleeping time significantly
0.32	0.29	CCCc1nc(C[C@H](NC(=O)[C@@H]2CCC(=O)N2)C(=O)N2CCC[C@H]2C(N)=O)cn1C [Compd 10 a, L-pGlu-L-His(1-methyl-2-propyl)-L-ProNH2]	41.7 ± 6.1 ^[b] min	52.7	Fold Selectivity (Ki) [4]: 1.9; Fold Selectivity (EC50) [5]: 11; effect on pentobarbital-induced sleeping time (in words) [1]: significant decrease in sleeping time
> 50	> 50	Cn1cc(C[C@H](NC(=O)[C@@H]2CCCC(=O)N2)C(=O)N2CCC[C@H]2C(N)=O)nc1C(C)(C)C [Compd 16 j, L-pAad-L-His(1-methyl-2-tert-butyl)-L-Pro-NH2]	93.1 ± 4.5 min	−3.6	
		CN1C=C(C[C@H](NC(=O)[C@@H]2CCC(=O)C2)C(=O)N2CCC[C@H]2C(N)=O)C2CCCCCN=C21 (stereo partly drawn) [Compd 22 k, (1R)-3-Ocp-L-His(1-methyl-2-cyclohexyl)-L-ProNH2]	106.2 ± 3.0 min	−18.1	
		CC(C)(C)C1=NC=CC=CC=C2CN1C=C2C[C@H](NC(=O)[C@@H]1CCC(=O)C1)C(=O)N1CCC[C@H]1C(N)=O [Compd 22 c, (1R)-3-Ocp-L-His(1-benzyl-2-tert-butyl)-L-ProNH2]	91.6 ± 3.8 min	−1.9	
		NC(=O)[C@@H]1CCCN1C(=O)[C@H](CC1=CN2CC1=CC=CC=CC1CCCCN=C12)NC(=O)[C@@H]1CCC(=O)N1 (stereo partly drawn) [Compd 10 l, L-pGlu-L-His(1-benzyl-2-cyclopentyl)-L-ProNH2]	163.3 ± 18.7 ^[b, ^c] min	−84.7	effect on pentobarbital-induced sleeping time (in words) [1]: increased the sleeping time significantly

Compound	Ki [2] [µM]	EC50 [3] [µM]	Sleep Time [1]	Decrease in Sleep Time [1] [%]	further results
CCCn1cnc(C[C@H](NC(=O)[C@@H]2CCC(=O)C2)C(=O)N2CCC[C@H]2C(N)=O)c1 [Compd 21 c, (1R)-3-Ocp-L-His(1-propyl)-L-ProNH2]	8.1	4.6			Fold Selectivity (Ki) [4]: 1.5; Fold Selectivity (EC50) [5]: 4; PTZ: Clonic Convulsions Frequency [6]: 1.3 ± 0.21 min⁻¹; PTZ: Clonic Convulsions Onset [6]: 68 ± 3 s; MES: Hind Limb Extension Duration [7]: 12.3 ± 0.90 s
Cn1cnc(C[C@H](NC(=O)[C@@H]2CCC(=O)C2)C(=O)N2CCC[C@H]2C(N)=O)c1 [Compd 21 a, (1 R)-3-Ocp-L-His(1-methyl)-L-ProNH2]	0.17	0.05			decrease in binding affinity for TRH-R1 relative to TRH ([2]; Ki compared with TRH): 10 fold; Fold Selectivity (Ki) [4]: 10.6; Fold Selectivity (EC50) [5]: 24; PTZ: Clonic Convulsions Frequency [6]: 1.3 ± 0.33 min⁻¹; PTZ: Clonic Convulsions Onset [6]: 153 ± 7 ^*^, ^** s; MES: Hind Limb Extension Duration [7]: 10.0 ± 0.60 s
CCn1cnc(C[C@H](NC(=O)[C@@H]2CCC(=O)C2)C(=O)N2CCC[C@H]2C(N)=O)c1 [Compd 21 b, (1R)-3-Ocp-L-His(1-ethyl)-L-ProNH2]	0.1	0.14			Fold Selectivity (Ki) [4]: 3.2; Fold Selectivity (EC50) [5]: 4.7; PTZ: Clonic Convulsions Frequency [6]: 1.3 ± 0.21 min⁻¹; PTZ: Clonic Convulsions Onset [6]: 149 ± 8 ^*^, ^** s; MES: Hind Limb Extension Duration [7]: 11.3 ± 1.4 s
